Our source for the IC50 values is ChEMBL document CHEMBL1124826, “Novel prodrugs which are activated to cytotoxic alkylating agents by carboxypeptidase G2” (1990).

Holding throughout (type): functional
Holding throughout (conditions): read-out: ID50 (the source's name)

Experiment [1] concerns LS174T. Briefly: The compound was tested for cytotoxicity against human LS174T,colorectal cell line. A digest of the protocol: (§1)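 JAR and LS174T cells (5×10^4 mL⁻¹, DMEM) exposed to compound at 0.5-800 μM, with no enzyme added. Solutions were freshly made and adjusted to pH 7.4. Dosing was repeated at the same concentration three times, 24 h apart. Duplicates. Viability was counted by hemocytometer 24 h after the last dose, relative to untreated controls.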

Experiment [2] concerns LS174T. Briefly: The compound along with CPG2 was tested for cytotoxicity against human LS174T,colorectal cell line. A digest of the protocol: (§2)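 JAR and LS174T cells (5×10^4 mL⁻¹, DMEM) exposed to prodrug at 0.5-800 μM, freshly made and adjusted to pH 7.4. Dosing was repeated at the same concentration three times, 24 h apart. CPG2 at 6 units mL⁻¹ final was added with each dose to generate active drug in situ. Duplicates. Viability was counted by hemocytometer 24 h after the last dose, relative to untreated controls.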

Experiment [3] relates to JAR. The experiment is described as follows: The compound was tested for cytotoxicity against human JAR, choriocarcinoma cell line. A digest of the protocol: as §1
The subject of experiment [4] is JAR. The experiment is described as follows: The compound along with CPG2 was tested for cytotoxicity against human JAR, choriocarcinoma cell line. A digest of the protocol:
as §2

A value given as a limit tells only on which side of the number the result lay.

For the compound `CS(=O)(=O)OCCN(CCCl)c1ccc(C(=O)NC(CCC(=O)O)C(=O)O)cc1` (configuration not stated), the IC50 with LS174T [1] was determined as 285 µM; with LS174T [2], 10 µM; in the experiment on JAR [3], 630 µM; in the experiment with JAR [4], 10 µM.

In the case of `CS(=O)(=O)OCCN(CCOS(C)(=O)=O)c1ccc(C(=O)NC(CCC(=O)O)C(=O)O)cc1` (configuration not stated), the IC50 in the experiment with LS174T [1] was 800 µM; with LS174T [2], 65 µM; in the experiment with JAR [3], above 800 µM; in the experiment with JAR [4], 60 µM.

Take `O=C(O)CCC(NC(=O)c1ccc(N(CCCl)CCCl)cc1)C(=O)O` (configuration not stated): the IC50 in the experiment on LS174T [1] was above 800 µM; in the experiment on LS174T [2], 25 µM; with JAR [3] it was above 800 µM; in the experiment on JAR [4] it was 8 µM.
